# Measured values: ChEMBL document CHEMBL3351868, “Structure-affinity relationships and pharmacological characterization of new alkyl-resorcinol cannabinoid receptor ligands: Identification of a dual cannabinoid receptor/TRPA1 channel agonist” (Bioorg Med Chem, 2014)
# pEC50, pIC50, pKi: −log10 of the molar value. The source made the active and inactive calls. The calls are words filed in the database; no cut-off is given here.
# Tests used:
# [1] = target: T1, Cannabinoid receptor 1 (Homo sapiens, UniProt P21554); assay: Displacement of [3H]CP-55,940 from human recombinant CB1 receptor expressed in HEK293 cell membranes
# T1 sequence (P21554 whole entry): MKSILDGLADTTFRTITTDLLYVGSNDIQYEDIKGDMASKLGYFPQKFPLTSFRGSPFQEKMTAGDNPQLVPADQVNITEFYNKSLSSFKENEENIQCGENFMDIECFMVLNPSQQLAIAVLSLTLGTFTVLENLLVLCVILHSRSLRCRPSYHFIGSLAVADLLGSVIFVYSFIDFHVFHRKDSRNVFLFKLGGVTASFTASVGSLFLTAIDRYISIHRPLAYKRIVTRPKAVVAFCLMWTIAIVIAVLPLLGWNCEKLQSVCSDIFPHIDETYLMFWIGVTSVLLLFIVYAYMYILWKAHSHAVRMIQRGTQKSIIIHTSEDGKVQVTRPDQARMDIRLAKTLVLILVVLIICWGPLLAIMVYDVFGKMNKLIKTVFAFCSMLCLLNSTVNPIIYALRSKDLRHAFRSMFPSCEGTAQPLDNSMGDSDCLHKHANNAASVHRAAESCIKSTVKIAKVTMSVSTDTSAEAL
# [2] = Cytotoxicity against mouse NIH/3T3 cells after 24 hrs by neutral red assay; assay type: cell-based; details: NIH3T3, 24 h
# Summary of the method: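 NIH3T3 mouse fibroblasts in DMEM with 10% FCS were seeded and after 24 h exposed to compound in DMSO (5-200 µM, six replicates) for 24 h. Viability measured by neutral red uptake (3 h dye incubation, then acetic acid/ethanol extraction). IC50 derived.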
# [3] = species: Homo sapiens; assay: Selectivity index, ratio of Ki for human recombinant CB2 receptor to Ki for human recombinant CB1 receptor
# [4] = species: Homo sapiens; assay: Selectivity index, ratio of Ki for human recombinant CB1 receptor to Ki for human recombinant CB2 receptor
# [5] = target: T2, Cannabinoid receptor 2 (Homo sapiens, UniProt P34972); assay: Displacement of [3H]CP-55,940 from human recombinant CB2 receptor expressed in HEK293 cell membranes
# T2 sequence (P34972 whole entry): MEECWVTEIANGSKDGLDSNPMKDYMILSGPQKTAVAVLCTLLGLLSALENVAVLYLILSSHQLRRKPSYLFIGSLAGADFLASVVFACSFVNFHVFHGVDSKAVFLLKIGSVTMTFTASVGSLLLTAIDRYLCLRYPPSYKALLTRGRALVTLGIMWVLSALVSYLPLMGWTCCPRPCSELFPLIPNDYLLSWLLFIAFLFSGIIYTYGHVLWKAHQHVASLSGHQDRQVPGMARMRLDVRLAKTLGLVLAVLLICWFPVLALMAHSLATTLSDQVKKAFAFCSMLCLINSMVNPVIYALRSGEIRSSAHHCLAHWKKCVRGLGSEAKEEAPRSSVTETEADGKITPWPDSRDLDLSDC
# [6] = target: T2, Cannabinoid receptor 2; assay: Agonist activity at human recombinant CB2 receptor expressed in CHO cell membranes assessed as stimulation of [35S]GTPgammaS binding relative to basal level; assay type: functional
# Summary of the method: (§1)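 Membranes from CHO cells stably expressing human CB1 or CB2, 50 µg protein per well, in Tris buffer with 100 mM NaCl, 5 mM MgCl2, 1 mM DTT, 1 mM EDTA, 0.1% BSA, pH 7.4. Incubated 60 min at 30°C with 0.1 nM [35S]GTPγS, 30 µM GDP and compound in DMSO. Nonspecific binding defined with 30 µM GTPγS. Filtration and scintillation counting. Percent change relative to DMSO control, n=6. EC50/Emax from sigmoidal fit.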
# [7] = target: T1, Cannabinoid receptor 1; assay: Agonist activity at human recombinant CB1 receptor expressed in CHO cell membranes assessed as stimulation of [35S]GTPgammaS binding relative to basal level; assay type: functional; summary of the method: as §1
# [8] = Inhibition of MGL in African green monkey COS7 cells cytosolic fraction assessed as reduction in 2-arachidonoyl-[3H]-glycerol hydrolysis by scintillation counting method; assay type: cell-based, Chlorocebus aethiops; details: cos-7
# [9] = test system: COS-7; assay: Inhibition of MGL in African green monkey COS7 cells cytosolic fraction assessed as reduction in 2-arachidonoyl-[3H]-glycerol hydrolysis at 50 uM by scintillation counting method; assay type: cell-based; details: Chlorocebus aethiops
# [10] = target: T3, Fatty-acid amide hydrolase 1 (Rattus norvegicus) (UniProt P97612); assay: Inhibition of FAAH in rat brain membranes assessed as reduction in [14C] anandamide hydrolysis at 10 uM by scintillation counting method; assay type: cell membranes; details: Membrane
# T3 sequence (whole entry): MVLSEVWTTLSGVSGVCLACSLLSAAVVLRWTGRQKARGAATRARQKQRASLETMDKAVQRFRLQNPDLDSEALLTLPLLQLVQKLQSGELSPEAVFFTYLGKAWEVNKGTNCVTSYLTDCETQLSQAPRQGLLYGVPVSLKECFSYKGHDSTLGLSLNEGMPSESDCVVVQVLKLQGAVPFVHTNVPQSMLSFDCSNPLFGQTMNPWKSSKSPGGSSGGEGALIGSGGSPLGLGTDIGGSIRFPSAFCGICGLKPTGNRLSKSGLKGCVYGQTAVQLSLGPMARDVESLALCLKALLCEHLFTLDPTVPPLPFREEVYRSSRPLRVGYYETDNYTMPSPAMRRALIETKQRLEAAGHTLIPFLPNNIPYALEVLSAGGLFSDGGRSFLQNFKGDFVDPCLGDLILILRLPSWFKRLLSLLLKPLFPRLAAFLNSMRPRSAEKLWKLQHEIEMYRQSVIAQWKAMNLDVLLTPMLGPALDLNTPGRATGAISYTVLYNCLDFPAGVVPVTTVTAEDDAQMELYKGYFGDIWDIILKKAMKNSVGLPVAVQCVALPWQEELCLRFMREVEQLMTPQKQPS
# [11] = target: T4, Fatty-acid amide hydrolase 1 (Rattus norvegicus, UniProt P97612); assay: Inhibition of FAAH in rat brain membranes assessed as reduction in [14C] anandamide hydrolysis by scintillation counting method; assay type: cell membranes, Membrane
# T4 sequence (P97612 whole entry): T3 sequence (whole entry)
# [12] = test system: COS-7; assay: Inhibition of MGL in African green monkey COS7 cells cytosolic fraction assessed as reduction in 2-arachidonoyl-[3H]-glycerol hydrolysis at 10 uM by scintillation counting method; assay type: cell-based; details: Chlorocebus aethiops
# [13] = target: T2, Cannabinoid receptor 2; assay: Agonist activity at human recombinant CB2 receptor expressed in CHO cell membranes by [35S]GTPgammaS binding assay; assay type: functional; summary of the method: as §1
# [14] = test system: COS-7; assay: Inhibition of MGL in African green monkey COS7 cells cytosolic fraction assessed as reduction in 2-arachidonoyl-[3H]-glycerol hydrolysis at 1 uM by scintillation counting method; assay type: cell-based; details: Chlorocebus aethiops
# [15] = target: T5, Transient receptor potential cation channel subfamily A member 1 (Rattus norvegicus, UniProt Q6RI86); assay: Antagonist activity at rat recombinant TRPA1 expressed in HEK293 cells assessed as reduction in isothiocynate-induced increase in intracellular calcium response by fluorescence assay; assay type: cell-based
# T5 sequence (Q6RI86 whole entry): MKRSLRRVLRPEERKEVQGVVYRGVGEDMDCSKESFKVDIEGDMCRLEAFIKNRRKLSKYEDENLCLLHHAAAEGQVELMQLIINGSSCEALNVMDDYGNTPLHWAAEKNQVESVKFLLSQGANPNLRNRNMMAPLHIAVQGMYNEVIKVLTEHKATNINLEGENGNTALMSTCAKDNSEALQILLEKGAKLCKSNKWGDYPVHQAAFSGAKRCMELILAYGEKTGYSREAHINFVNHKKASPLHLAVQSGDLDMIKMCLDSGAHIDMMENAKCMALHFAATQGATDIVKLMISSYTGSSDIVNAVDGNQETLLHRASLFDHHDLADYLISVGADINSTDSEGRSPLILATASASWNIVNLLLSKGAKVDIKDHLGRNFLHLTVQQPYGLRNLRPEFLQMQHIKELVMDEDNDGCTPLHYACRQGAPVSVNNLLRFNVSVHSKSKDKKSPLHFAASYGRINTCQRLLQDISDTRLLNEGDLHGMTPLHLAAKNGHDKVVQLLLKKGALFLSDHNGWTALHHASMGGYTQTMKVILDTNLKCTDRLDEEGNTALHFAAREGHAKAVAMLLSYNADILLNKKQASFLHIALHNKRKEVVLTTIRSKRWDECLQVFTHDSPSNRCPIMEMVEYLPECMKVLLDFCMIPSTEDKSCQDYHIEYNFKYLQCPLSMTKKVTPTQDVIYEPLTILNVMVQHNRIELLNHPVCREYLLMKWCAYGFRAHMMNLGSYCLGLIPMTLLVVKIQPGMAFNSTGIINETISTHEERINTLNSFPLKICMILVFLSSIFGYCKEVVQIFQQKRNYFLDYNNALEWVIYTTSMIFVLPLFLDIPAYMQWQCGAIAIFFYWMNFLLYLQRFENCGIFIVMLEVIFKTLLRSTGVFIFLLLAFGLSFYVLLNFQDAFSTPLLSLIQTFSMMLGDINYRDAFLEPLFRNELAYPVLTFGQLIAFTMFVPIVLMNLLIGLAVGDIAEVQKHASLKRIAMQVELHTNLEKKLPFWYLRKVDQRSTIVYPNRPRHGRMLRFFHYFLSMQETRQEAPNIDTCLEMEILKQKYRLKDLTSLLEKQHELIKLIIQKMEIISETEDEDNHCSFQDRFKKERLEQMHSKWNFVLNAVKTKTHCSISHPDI
# Summary of the method: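 Rat TRPA1-HEK293 cells loaded with Fluo-4 in Tyrode's buffer pH 7.4, 25 °C. Compound given as a 5 min pre-incubation before 100 µM allyl isothiocyanate. IC50 for half-maximal inhibition of the agonist-evoked [Ca2+]i rise, n=3.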
# [16] = target: T6, Transient receptor potential cation channel subfamily V member 1 (Homo sapiens, UniProt Q8NER1); assay: Agonist activity at human recombinant TRPV1 expressed in HEK293 cells assessed as increase in intracellular calcium level by fluorescence assay; assay type: cell-based
# T6 sequence (Q8NER1 whole entry): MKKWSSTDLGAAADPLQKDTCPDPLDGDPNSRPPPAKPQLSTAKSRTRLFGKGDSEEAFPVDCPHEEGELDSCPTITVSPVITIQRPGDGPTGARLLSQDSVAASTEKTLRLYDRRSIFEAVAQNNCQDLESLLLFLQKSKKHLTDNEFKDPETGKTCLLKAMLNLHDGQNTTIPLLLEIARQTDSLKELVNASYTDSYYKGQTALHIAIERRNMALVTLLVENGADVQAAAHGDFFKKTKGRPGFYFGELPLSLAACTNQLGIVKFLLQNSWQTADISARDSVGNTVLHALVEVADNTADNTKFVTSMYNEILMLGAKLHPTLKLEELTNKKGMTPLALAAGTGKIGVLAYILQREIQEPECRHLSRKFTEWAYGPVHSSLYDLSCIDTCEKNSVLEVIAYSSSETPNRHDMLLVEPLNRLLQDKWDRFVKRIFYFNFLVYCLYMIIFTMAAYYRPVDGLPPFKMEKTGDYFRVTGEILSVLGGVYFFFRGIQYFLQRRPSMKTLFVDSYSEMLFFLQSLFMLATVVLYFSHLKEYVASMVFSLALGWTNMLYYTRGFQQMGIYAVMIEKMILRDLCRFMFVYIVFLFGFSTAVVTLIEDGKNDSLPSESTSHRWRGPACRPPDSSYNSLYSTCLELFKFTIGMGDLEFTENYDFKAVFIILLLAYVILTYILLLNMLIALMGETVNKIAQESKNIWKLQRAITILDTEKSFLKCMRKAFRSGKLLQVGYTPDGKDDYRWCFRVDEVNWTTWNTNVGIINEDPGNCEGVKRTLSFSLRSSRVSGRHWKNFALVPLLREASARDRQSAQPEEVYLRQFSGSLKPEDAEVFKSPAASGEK
# Summary of the method: (§2)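 HEK293 cells stably expressing human TRPV1 were loaded with Fluo-4-AM (4 µM, 1 h, room temperature). Cells stirred in Tyrode's buffer pH 7.4; fluorescence read at ex 488/em 516 nm, 25 °C. Wild-type HEK293 response subtracted. Efficacy as percent of 4 µM ionomycin. EC50 from sigmoidal fit, n=3.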
# [17] = target: T6, Transient receptor potential cation channel subfamily V member 1; assay: Antagonist activity against human recombinant TRPV1 expressed in HEK293 cells assessed as reduction in capsaicin-induced intracellular calcium response pre-incubated 5 mins before capsaicin addition by fluorescence assay; assay type: cell-based
# Summary of the method: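 Human TRPV1-HEK293 cells loaded with Fluo-4 in Tyrode's buffer pH 7.4, 25 °C. Compound added 5 min before 0.1 µM capsaicin. IC50 taken as half-maximal inhibition of the capsaicin-induced [Ca2+]i rise, n=3.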
# [18] = target: Transient receptor potential cation channel subfamily A member 1 (Rattus norvegicus) (UniProt Q6RI86); assay: Agonist activity at rat recombinant TRPA1 expressed in HEK293 cells assessed as increase in intracellular calcium level by fluorescence assay relative to isothiocyanate; assay type: cell-based
# Transient receptor potential cation channel subfamily A member 1 (Rattus norvegicus), sequence (Q6RI86 whole entry): as the sequence (Q6RI86 whole entry) above
# Summary of the method: as §2, with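 “expressing rat TRPA1” for “expressing human TRPV1”, “7.4; [Ca2+]i” for “7.4;”, “of 100” for “of 4”, “µM allyl isothiocyanate.” for “µM ionomycin.”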
# [19] = test system: Mus musculus; assay: Toxicity in Swiss-Webster mouse formalin-induced pain model assessed as induction of abdominal writhing at >4 mg/kg, ip; assay type: organism-based, Abdomen; details: in vivo
# Summary of the method: (§3)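 Mice received compound or vehicle (0.9% NaCl) i.p. 10 min before formalin (1.25%) injected subcutaneously into the hind paw. Lifting, favouring, licking, shaking and flinching were scored blind as total duration per 5-min bin over 60 min. 8-10 animals per group; one-way ANOVA with Bonferroni test.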
# [20] = test system: Mus musculus; assay: Antinociceptive activity in Swiss-Webster mouse assessed as reduction in second phase of formalin-induced nociceptive behavior at 4 mg/kg, ip after 40 mins; assay type: functional, organism-based; set-up: dose 4 mg/kg; summary of the method: as §3
# [21] = target: T6, Transient receptor potential cation channel subfamily V member 1; assay: Agonist activity at human recombinant TRPV1 expressed in HEK293 cells assessed as increase in intracellular calcium level by fluorescence assay relative to ionomycin; assay type: cell-based; summary of the method: as §2
# [22] = target: T1, Cannabinoid receptor 1; assay: Agonist activity at human recombinant CB1 receptor expressed in CHO cell membranes by [35S]GTPgammaS binding assay; assay type: functional; summary of the method: as §1
# [23] = test system: Mus musculus; assay: Antinociceptive activity in Swiss-Webster mouse assessed as reduction in second phase of formalin-induced nociceptive behavior at 3 and 4 mg/kg, ip; assay type: functional, organism-based; set-up: dose 4 mg/kg; summary of the method: as §3
# [24] = target: T5, Transient receptor potential cation channel subfamily A member 1; assay: Agonist activity at rat recombinant TRPA1 expressed in HEK293 cells assessed as increase in intracellular calcium level by fluorescence assay; assay type: cell-based
# Summary of the method: as §2, with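 “expressing rat TRPA1” for “expressing human TRPV1”, “7.4; [Ca2+]i” for “7.4;”, “of 100” for “of 4”, “µM allyl isothiocyanate.” for “µM ionomycin.”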
smiles,measurement,setting,value
CCCCCCC(C)(C)c1cc(O)cc(OCCCCCCCC(=O)N[C@H](C)CO)c1,pKi,[1],7.76
same,pIC50,[2],4.16
same,Ratio Ki,[3],2.92
same,Ratio Ki,[4],0.34
same,pKi,[5],7.30
CCCCCCC(C)(C)c1ccc([C@@H]2C[C@H](O)CC[C@H]2CCCO)c(O)c1,Emax,[6],66.5%
same,Emax,[7],72.1%
CCCCCCc1ccc(OCCCCCCCCCCCN2C(=O)c3ccccc3C2=O)cc1O,pIC50,[8],< 4.30
same,Imax,[9],14.3%
CCCCCCC(C)(C)c1cc(O)cc(OCCCCCCCCCCCN2C(=O)c3ccccc3C2=O)c1,pIC50,[8],< 4.30
same,Imax,[9],14.4%
CCCCCCc1ccc(O)cc1OCCCCCCCCCCCN1C(=O)c2ccccc2C1=O,pIC50,[8],< 4.30
same,Imax,[9],16.3%
CCCCCc1cc(O)cc(OCCCCCCCCCCC(=O)NN2CCCCC2)c1,pIC50,[8],< 5.00
same,pKi,[1],5.75
same,Imax,[10],41%
same,pIC50,[11],< 5.00
same,Imax,[12],41.6%
same,Ratio Ki,[3],0.38
same,Ratio Ki,[4],2.63
same,pKi,[5],6.17
CCCCCc1cc(O)cc(OCCCCCCCCCCCN2C(=O)c3ccccc3C2=O)c1,pIC50,[8],< 4.30
same,Imax,[9],15.9%
CCCCCc1cc(O)cc(OCCCCCCCCCCC(=O)Nc2ccccc2)c1,pKi,[1],< 5.00
same,pEC50,[13],6.15
same,Emax,[6],-14.4%
same,Ratio Ki,[3],< 0.01
same,Ratio Ki,[4],> 78.2
same,pKi,[5],6.89
CCCCCCCCCCC[C@@H](C[C@@H]1OC(=O)[C@H]1CCCCCC)OC(=O)CNC=O,Imax,[14],60%
C=CCNC(=O)CCCCCCCOc1cc(O)cc(C(C)(C)CCCCCC)c1,pIC50,[15],5.13
same,pEC50,[16],5.16
same,pIC50,[17],4.62
same,pKi,[1],8.14
same,pEC50,[13],7.35
same,Efficacy,[18],51.3%
same,Activity,[19],Toxic
same,pIC50,[2],3.73
same,Emax,[6],13.4%
same,Activity,[20],Active
same,Emax,[7],60.6%
same,Efficacy,[21],18.6%
same,Ratio Ki,[3],1.02
same,pEC50,[22],6.86
same,Activity,[23],Active
same,Ratio Ki,[4],0.98
same,pKi,[5],8.13
same,pEC50,[24],5.57
CCCCCc1cc(O)cc(OCCCCCCCCCN2C(=O)c3ccccc3C2=O)c1,pIC50,[8],< 4.30
same,Imax,[9],16.8%
CCCCCc1cc(O)cc(OCCCCCCCCCCC(=O)NN(C)C)c1,pIC50,[8],< 5.00
same,pKi,[1],6.07
same,Imax,[10],28.2%
same,pIC50,[11],< 5.00
same,Imax,[12],42.9%
same,Ratio Ki,[3],0.22
same,Ratio Ki,[4],4.63
same,pKi,[5],6.74
CCCCCCC(C)(C)c1cc(O)cc(OCCCCCCCCCN2C(=O)c3ccccc3C2=O)c1,pIC50,[8],< 4.30
same,Imax,[9],18.8%
